Laboratory results: ChEMBL document CHEMBL1153955, “Indolylarylsulfones bearing natural and unnatural amino acids. Discovery of potent inhibitors of HIV-1 non-nucleoside wild type and resistant mutant strains reverse transcriptase and coxsackie B4 virus” (J Med Chem, 2009)

Experiments:
[1] = system: Respiratory syncytial virus; assay: Antiviral activity against RSV Long in human HeLa cells assessed as protection against virus-induced cytopathicity; format: functional, organism-based
In short: (§1)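 Confluent cell monolayers inoculated with 100 CCID₅₀ virus. After 1-2 h adsorption, residual virus removed and cultures incubated with varying compound concentrations. Cytopathicity scored once it reached completion in untreated infected controls. EC₅₀ = dose reducing virus-induced cytopathogenicity by 50%.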

Influenza A virus H3N2 [2] = assay: Antiviral activity against influenza H3N2 virus in MDCK cells assessed as reduction of virus-induced cytopathicity by visual cytopathic effect scoring method; format: functional, organism-based
Coxsackievirus B4 [3] = assay: Antiviral activity against Coxsackievirus B4 in african green monkey Vero cells assessed as protection against virus-induced cytopathicity; format: functional, organism-based; settings: Enterovirus B; in short: as §1
[4] = system: Human immunodeficiency virus 1; assay: Antiviral activity against HIV1 with reverse transcriptase L100I mutation in human CEM cells assessed as protection against virus-induced cytopathicity; format: functional, organism-based; settings: Human immunodeficiency virus 1, CCRF-CEM
In short: (§2)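 CEM cells (~3 × 10⁵ cells/mL) were infected with ~100 CCID₅₀ virus per mL and seeded with serial compound dilutions. After 4 days at 37 °C, syncytium (giant cell) formation was scored microscopically. EC₅₀ is the concentration giving 50% protection against virus cytopathicity.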

Vaccinia virus = assay: Antiviral activity against Vaccinia virus Lederle in human HEL cells assessed as protection against virus-induced cytopathicity; format: functional, organism-based; settings: Orthopoxvirus vaccinia
[5] = biological target: Human immunodeficiency virus type 1 reverse transcriptase (Human immunodeficiency virus 1, UniProt Q72547, K103N); assay: Inhibition of HIV1 reverse transcriptase p66/p51 K103N mutant; settings: read-out: IC50
In short: (§3)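 Substrate was 0.5 µg poly(rA)/oligo(dT) 10:1 (0.3 µM 3′-OH ends) with 10 µM [³H]dTTP, at 37 °C. Acid-precipitable radioactivity was counted on GF/C filters after TCA washes.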

[6] = Cytotoxicity against MDCK cells by MTS assay; format: cell-based, Canis lupus familiaris; settings: dog
[7] = system: Human immunodeficiency virus 1; assay: Antiviral activity against HIV1 with reverse transcriptase K103N mutation in human CEM cells assessed as protection against virus-induced cytopathicity; format: functional, organism-based; settings: Human immunodeficiency virus 1, CCRF-CEM; in short: as §2
L1210 = assay: Antiproliferative activity against mouse L1210 cells after 2 days; format: cell-based; settings: L1210, 48 h
In short: (§4)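 Cells seeded at 5 × 10⁴ to 7.5 × 10⁴ cells/200 µL with or without serial compound dilutions; incubated at 37 °C for 2 days (L1210) or 3 days (Molt4/C8, CEM). Cell numbers counted with a Coulter counter. CC₅₀ = concentration reducing proliferation by 50% versus untreated controls, read from plots of cell number (% of control) against concentration. Means of at least two independent experiments.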

[8] = biological target: Human immunodeficiency virus type 1 reverse transcriptase (Human immunodeficiency virus 1, UniProt Q72547, L100I); assay: Inhibition of HIV1 reverse transcriptase p66/p51 L100I mutant; settings: read-out: IC50; in short: as §3
[9] = system: Human immunodeficiency virus 1; assay: Antiviral activity against HIV1 with reverse transcriptase Y188L mutation in human CEM cells assessed as protection against virus-induced cytopathicity; format: functional, organism-based; settings: Human immunodeficiency virus 1, CCRF-CEM; in short: as §2
Influenza B virus [10] = assay: Antiviral activity against influenza B virus in MDCK cells assessed as reduction of virus-induced cytopathicity by MTS method; format: functional, organism-based
[11] = Cytotoxicity against african green monkey Vero cells assessed as drug level causing microscopically detectable alteration of normal cell morphology after 3 days; format: cell-based; settings: chlorocebus sabaeus
In short: (§5)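 Serial compound dilutions added to confluent HeLa or Vero monolayers. MCC = minimum concentration causing microscopically detectable alteration of cell morphology after 3 days of incubation.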

CCRF-CEM = assay: Antiproliferative activity against human CEM cells after 3 days; format: cell-based; settings: 72 h; in short: as §4
[12] = system: Vesicular stomatitis virus; assay: Antiviral activity against VSV in human HEL cells assessed as protection against virus-induced cytopathicity; format: functional, organism-based
[13] = system: Human immunodeficiency virus 1; assay: Antiviral activity against HIV1 3B in human CEM cells assessed as protection against virus-induced cytopathicity after 4 days; format: functional, organism-based; settings: Human immunodeficiency virus 1, 3B, CCRF-CEM, 96 h
In short: (§6)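 CEM cells (~3 × 10⁵ cells/mL) infected with ~100 CCID₅₀ per mL of HIV-1 (IIIB) or HIV-2 (ROD), then seeded into wells containing compound dilutions. After 4 days at 37 °C, syncytium (giant cell) formation was examined microscopically. EC₅₀ = concentration protecting CEM cells from HIV cytopathicity by 50%.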

[14] = Cytotoxicity against human HEL cells assessed as drug level causing microscopically detectable alteration of normal cell morphology after 3 days; format: cell-based
[15] = Cytotoxicity against MDCK cells assessed as drug level causing microscopically detectable alteration of normal cell morphology; format: cell-based, Canis lupus familiaris; settings: dog
Influenza B virus [16] = assay: Antiviral activity against influenza B virus in MDCK cells assessed as reduction of virus-induced cytopathicity by visual cytopathic effect scoring method; format: functional, organism-based
[17] = system: Human immunodeficiency virus 2; assay: Antiviral activity against HIV2 ROD in human CEM cells assessed as protection against virus-induced cytopathicity after 4 days; format: functional, organism-based; settings: Human immunodeficiency virus 2, ROD, CCRF-CEM, 96 h; in short: as §6
Human alphaherpesvirus 1 [18] = assay: Antiviral activity against thymidine kinase deficient and acyclovir resistant HSV1 KOS in human HEL cells assessed as protection against virus-induced cytopathicity; format: functional, organism-based; settings: Human alphaherpesvirus 1, KOS
[19] = biological target: Human immunodeficiency virus type 1 reverse transcriptase (Human immunodeficiency virus 1, UniProt Q72547, Y181I); assay: Inhibition of HIV1 reverse transcriptase p66/p51 Y181I mutant; settings: read-out: IC50; in short: as §3
[20] = system: Mammalian orthoreovirus 1; assay: Antiviral activity against Reovirus 1 in african green monkey Vero cells assessed as protection against virus-induced cytopathicity; format: functional, organism-based; settings: Mammalian orthoreovirus 1, Vero; in short: as §1
[21] = system: Human immunodeficiency virus 1; assay: Antiviral activity against HIV1 with reverse transcriptase Y181I mutation in human CEM cells assessed as protection against virus-induced cytopathicity; format: functional, organism-based; settings: Human immunodeficiency virus 1, CCRF-CEM; in short: as §2
Human alphaherpesvirus 2 = assay: Antiviral activity against HSV2 G in human HEL cells assessed as protection against virus-induced cytopathicity; format: functional, organism-based; settings: Human alphaherpesvirus 2, strain G; in short: as §1
Influenza A virus H3N2 [22] = assay: Antiviral activity against influenza H3N2 virus in MDCK cells assessed as reduction of virus-induced cytopathicity by MTS method; format: functional, organism-based
Feline coronavirus = assay: Antiviral activity against Feline coronavirus in feline […] cells assessed as inhibition of virus-induced cytopathicity; format: functional, organism-based; settings: Alphacoronavirus 1
[23] = Antiproliferative activity against human Molt4/C8 cells after 3 days; format: cell-based; settings: MOLT-4, 72 h; in short: as §4
[24] = system: Human immunodeficiency virus 1; assay: Antiviral activity against HIV1 with reverse transcriptase Y181C mutation in human CEM cells assessed as protection against virus-induced cytopathicity; format: functional, organism-based; settings: Human immunodeficiency virus 1, CCRF-CEM; in short: as §2
Felid alphaherpesvirus 1 = assay: Antiviral activity against Feline herpesvirus in feline […] cells assessed as inhibition of virus-induced cytopathicity; format: functional, organism-based
Punta Toro virus = assay: Antiviral activity against Punta Toro virus in african green monkey Vero cells assessed as protection against virus-induced cytopathicity; format: functional, organism-based; in short: as §1
Sindbis virus = assay: Antiviral activity against Sindbis virus in african green monkey Vero cells assessed as protection against virus-induced cytopathicity; format: functional, organism-based; in short: as §1
[25] = biological target: Human immunodeficiency virus type 1 reverse transcriptase (Human immunodeficiency virus 1, UniProt Q72547); assay: Inhibition of HIV1 reverse transcriptase p66/p51; settings: read-out: IC50
[26] = system: Vesicular stomatitis virus; assay: Antiviral activity against VSV in human HeLa cells assessed as protection against virus-induced cytopathicity; format: functional, organism-based
Human alphaherpesvirus 1 [27] = assay: Antiviral activity against HSV1 KOS in human HEL cells assessed as protection against virus-induced cytopathicity; format: functional, organism-based; settings: Human alphaherpesvirus 1, KOS
Influenza A virus [28] = assay: Antiviral activity against influenza H1N1 virus in MDCK cells assessed as reduction of virus-induced cytopathicity by visual cytopathic effect scoring method; format: functional, organism-based
[29] = Cytotoxicity against feline CRFK cells by MTS assay; format: cell-based, Felis catus; settings: cat
Human respirovirus 3 = assay: Antiviral activity against Parainfluenza virus type 3 in african green monkey Vero cells assessed as protection against virus-induced cytopathicity; format: functional, organism-based; settings: Human respirovirus 3, Vero; in short: as §1
[30] = Cytotoxicity against human HeLa cells assessed as drug level causing microscopically detectable alteration of normal cell morphology after 3 days; format: cell-based; in short: as §5
Influenza A virus [31] = assay: Antiviral activity against influenza H1N1 virus in MDCK cells assessed as reduction of virus-induced cytopathicity by MTS method; format: functional, organism-based; settings: Influenza A virus, H1N1, MDCK
Coxsackievirus B4 [32] = assay: Antiviral activity against Coxsackievirus B4 in human HeLa cells assessed as protection against virus-induced cytopathicity; format: functional, organism-based; settings: Enterovirus B; in short: as §1

Which EC50 [1] does the source give for `Cc1cc(C)cc(S(=O)(=O)c2c(C(=O)NC(C)C(N)=O)[nH]c3ccc(Cl)cc23)c1` (stereo unspecified) here?
The EC50 was greater than 100 µM.

And the EC50 (Influenza A virus H3N2 [2])?
The EC50 was greater than 4 µM.

What about the EC50 (Coxsackievirus B4 [3]) of the same molecule?
Its EC50 is greater than 20 µM.

And the IC50 [4]?
Its IC50 is 0.009 µM.

What about the EC50 (Vaccinia virus) of the same molecule?
Its EC50 is greater than 100 µM.

And the IC50 [5]?
The IC50 was 0.19 µM.

And the CC50 [6]?
The CC50 was 16 µM.

And the IC50 [7]?
Its IC50 is 0.014 µM.

What about the IC50 (L1210) of the same molecule?
Its IC50 is 12 µM.

And the IC50 [8]?
The IC50 was 0.112 µM.

And the IC50 [9]?
Its IC50 is 0.66 µM.

What about the EC50 (Influenza B virus [10]) of the same molecule?
Its EC50 is greater than 4 µM.

And the MCC at 72 h [11]?
The MCC at 72 h was 100 µM.

What about the IC50 (CCRF-CEM) of the same molecule?
The IC50 was 11 µM.

What about the EC50 [12] of the same molecule?
The EC50 was greater than 100 µM.

And the EC50 [13]?
Its EC50 is 0.0016 µM.

And the MCC at 72 h [14]?
Its MCC at 72 h is greater than 100 µM.

And the MCC [15]?
Its MCC is 20 µM.

And the EC50 (Influenza B virus [16])?
The EC50 was greater than 4 µM.

What about the EC50 [17] of the same molecule?
Its EC50 is greater than 10 µM.

And the EC50 (Human alphaherpesvirus 1 [18])?
Its EC50 is greater than 100 µM.

What about the IC50 [19] of the same molecule?
The IC50 was 2.49 µM.

What about the EC50 [20] of the same molecule?
The EC50 was greater than 20 µM.

What about the IC50 [21] of the same molecule?
Its IC50 is greater than 1 µM.

What about the EC50 (Human alphaherpesvirus 2) of the same molecule?
Its EC50 is greater than 100 µM.

And the EC50 (Influenza A virus H3N2 [22])?
The EC50 was greater than 4 µM.

What about the EC50 (Feline coronavirus) of the same molecule?
Its EC50 is greater than 20 µM.

And the IC50 [23]?
The IC50 was 3.8 µM.

What about the IC50 [24] of the same molecule?
The IC50 was 0.096 µM.

What about the EC50 (Felid alphaherpesvirus 1) of the same molecule?
Its EC50 is greater than 20 µM.

What about the EC50 (Punta Toro virus) of the same molecule?
Its EC50 is greater than 20 µM.

And the EC50 (Sindbis virus)?
The EC50 was greater than 20 µM.

And the IC50 [25]?
The IC50 was 0.02 µM.

What about the EC50 [26] of the same molecule?
The EC50 was greater than 100 µM.

And the EC50 (Human alphaherpesvirus 1 [27])?
Its EC50 is greater than 100 µM.

What about the EC50 (Influenza A virus [28]) of the same molecule?
Its EC50 is greater than 4 µM.

What about the CC50 [29] of the same molecule?
Its CC50 is 39.3 µM.

What about the EC50 (Human respirovirus 3) of the same molecule?
Its EC50 is greater than 20 µM.

And the MCC at 72 h [30]?
The MCC at 72 h was 100 µM.

What about the EC50 (Influenza A virus [31]) of the same molecule?
Its EC50 is greater than 4 µM.

And the EC50 (Coxsackievirus B4 [32])?
The EC50 was 6 µM.

For `O=C1Nc2ccc(Cl)cc2[C@@](C#CC2CC2)(C(F)(F)F)O1` [EFAVIRENZ], which IC50 [4] is on record?
Its IC50 is 0.022 µM.

What about the IC50 [7] of the same molecule?
The IC50 was 0.13 µM.

And the IC50 [9]?
The IC50 was 0.76 µM.

What about the IC50 [21] of the same molecule?
The IC50 was 0.012 µM.

What about the IC50 [24] of the same molecule?
Its IC50 is 0.16 µM.

What does the source list for `Cc1ccnc2c1NC(=O)c1cccnc1N2C1CC1` [NEVIRAPINE]?
IC50 [4]: 0.06 µM; IC50 [7]: 2.9 µM; IC50 [9]: > 10 µM; IC50 [21]: > 10 µM; IC50 [24]: 11 µM
